From ChEMBL document CHEMBL1121366, “Synthesis and immunological activity of 5,6,6a,8,9,11a-hexahydronaphth[1',2':4,5]imidazo[2,1-b]thiazoles and 5,6,6a,9,10,11a-hexahydroanaphth[2',1':4,5]imidazo[2,1-b]thiazoles” (J Med Chem, 1980)

Tests used:
Mus musculus [1] = experiment: Tested for increase in foot-pad thickness (mm) by its effect on cellular immune response in mice against sheep red blood cells by the DHR method in experiment 12 at dose 3 mg/kg; format: functional
How it was run: (§1)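 Delayed-type hypersensitivity was run in male CDF1 (Balb/c × DBA/2Cr) mice, 8-10 weeks old, groups of four. Mice were sensitized with 1 × 10^8 SRBC in PBS into one hind footpad, with sc inguinal dosing in saline or in 1% Me2SO-saline. Four days later the opposite footpad was challenged with 1 × 10^8 SRBC. The read-out was the gauge-measured increase in thickness from just before to 24 h after challenge, as mean ± SE (n = 4).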

Mus musculus [2] = experiment: Effect on humoral immune response in mice against sheep red blood cells by the plaque-forming cell (PFC/10e6 spleen cells) method in experiment 3 at dose 12 mg/kg; format: functional
How it was run: (§2)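 Male ICR mice, 8-10 weeks old, groups of four, were immunized iv with 1 × 10^8 SRBC in PBS. After 24 h they received a single sc inguinal dose in saline, or as a suspension in saline with 1% Me2SO. Splenic hemolytic plaque-forming cells were counted 4 days later by Cunningham's method. Values are the mean of four ± SE, with a paired t test against the control.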

Mus musculus [3] = experiment: Effect on humoral immune response in mice against sheep red blood cells by the plaque-forming cell (PFC/10e6 spleen cells) method in experiment 3 at dose 3 mg/kg; format: functional; how it was run: as §2
Mus musculus [4] = experiment: Tested for increase in foot-pad thickness (mm) by its effect on cellular immune response in mice against sheep red blood cells by DHR method in experiment 12 at dose 12 mg/kg; format: functional; how it was run: as §1
Mus musculus [5] = experiment: Tested for increase in foot-pad thickness (mm) by its effect on cellular immune response in mice against sheep red blood cells by DHR method in experiment 14 at dose 12 mg/kg; format: functional; how it was run: as §1
Mus musculus [6] = experiment: Effect on humoral immune response in mice against sheep red blood cells by the plaque-forming cell (PFC/10e6 spleen cells) method in experiment 5 at dose 12 mg/kg; format: functional
How it was run: (§3)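 Male CDF1 (Balb/c × DBA/2Cr) mice, 8-10 weeks old, groups of four, were immunized iv with 1 × 10^8 SRBC in PBS. After 24 h they received a single sc inguinal dose in saline, or as a suspension in saline with 1% Me2SO. Spleens were taken 4 days later and hemolytic plaque-forming cells counted by Cunningham's method. Values are the mean of four mice ± SE, with a paired Student's t test against the control.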

Mus musculus [7] = experiment: Tested for increase in foot-pad thickness (mm) by its effect on cellular immune response in mice against sheep red blood cells by the DHR method in experiment 14 at dose 3 mg/kg; format: functional; how it was run: as §1
Mus musculus [8] = experiment: Effect on humoral immune response in mice against sheep red blood cells by the plaque-forming cell (PFC/10e6 spleen cells) method in experiment 5 at dose 3 mg/kg; format: functional; how it was run: as §3
Mus musculus [9] = experiment: Tested increase in foot-pad thickness (mm) by its effect on cellular immune response in mice against sheep red blood cells by the DHR method in experiment 16 at dose 3 mg/kg; format: functional
How it was run: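 Male ICR mice, 8–10 weeks old, groups of four. Sensitized with SRBC (1 × 10^8) in PBS injected into one hind footpad; compound given sc in the inguinal region in saline or in saline with 1% Me2SO. Four days later the other hind footpad was challenged with SRBC (1 × 10^8). Dial gauge read just before and 24 h after challenge. Value is the mean increase ± SE.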

Mus musculus [10] = experiment: Effect on humoral immune response in mice against sheep red blood cells by the plaque-forming cell (PFC/10e 6 spleen cells) method in experiment 2 at dose 3 mg/kg; format: functional; how it was run: as §2
Mus musculus [11] = experiment: (§4) Acute lethal dose was determined in mice upon subcutaneous administration; format: ADME, organism-based; details: in vivo, sc
How it was run: (§5)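 Male mice, 8–10 weeks old, CDF1 (Balb/c × DBA/2Cr). Groups of six dosed once, either iv or sc. Three to five dose levels were chosen from 400, 300, 150, 80, 40, 20 and 10 mg/kg. LD50 was calculated by the Litchfield–Wilcoxon method. Vehicle was saline or saline with 1% Me2SO, depending on compound.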

Mus musculus [12] = experiment: Tested for the immunological activity by its effect on humoral immune response in mice against sheep red blood cells (SRBC) by the plaque-forming cell (PFC/10e 6 spleen cells) method in experiment 7 at dose 12 mg/kg; format: functional; how it was run: as §3
Mus musculus [13] = experiment: Tested for increase in foot-pad thickness (mm) by its effect on cellular immune response in mice against sheep red blood cells by DHR method in experiment 16 at dose 12 mg/kg; format: functional
How it was run: (§6)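 Male mice, 8–10 weeks old, ICR strain. Groups of four were sensitized with 1 × 10^8 SRBC in PBS into one hind footpad, with compound given sc in the inguinal region in saline or saline/1% Me2SO. Four days later, 1 × 10^8 SRBC were injected into the other hind footpad. Foot thickness was measured with a dial gauge just before and 24 h after this challenge, and the increase was taken as the difference. Values are the mean of four mice ± SE.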

Mus musculus [14] = experiment: (§7) Acute lethal dose was determined in mice upon intravenous administration; format: ADME, organism-based; details: in vivo; how it was run: as §5
Mus musculus [15] = experiment: Effect on humoral immune response in mice against sheep red blood cells by the plaque-forming cell (PFC/10e 6 spleen cells) method in experiment 2 at dose 12 mg/kg; format: functional; how it was run: as §2
Mus musculus [16] = experiment: Tested for increase in foot-pad thickness (mm) by its effect on cellular immune response in mice against sheep red blood cells by DHR method in experiment 11 at dose 12 mg/kg; format: functional
How it was run: (§8)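 Male ICR mice, 8-10 weeks old, groups of four, were sensitized with 1 × 10^8 SRBC in PBS into one hind footpad and dosed sc in the inguinal region, in saline or in saline with 1% Me2SO. Four days later the other footpad was challenged with 1 × 10^8 SRBC. Foot thickness was gauged just before and 24 h after challenge, and the increase was reported as mean of four ± SE.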

Mus musculus [17] = experiment: Tested for the immunological activity by its effect on humoral immune response in mice against sheep red blood cells (SRBC) by the plaque-forming cell (PFC/10e 6 spleen cells) method in experiment 7 at dose 3 mg/kg; format: functional; how it was run: as §3
Mus musculus [18] = experiment: Effect on humoral immune response in mice against sheep red blood cells by the plaque-forming cell (PFC/10e 6 spleen cells) method in experiment 1 at dose 12 mg/kg; format: functional; how it was run: as §3
Mus musculus [19] = experiment: Tested for increase in foot-pad thickness (mm) by its effect on cellular immune response in mice against sheep red blood cells by the DHR method in experiment 10 at dose 3 mg/kg; format: functional; how it was run: as §8
Mus musculus [20] = experiment: Tested for increase in foot-pad thickness (mm) by its effect on cellular immune response in mice against sheep red blood cells by DHR method in experiment 10 at dose 12 mg/kg; format: functional; how it was run: as §8
Mus musculus [21] = experiment: Effect on humoral immune response in mice against sheep red blood cells by the plaque-forming cell (PFC/10e 6 spleen cells) method in experiment 1 at dose 3 mg/kg; format: functional; how it was run: as §3
Mus musculus [22] = experiment: Effect on humoral immune response in mice against sheep red blood cells by the plaque-forming cell (PFC/10e6 spleen cells) method in experiment 7 at dose 3 mg/kg; format: functional
How it was run: (§9)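 Male mice, 8–10 weeks old, CDF1 (Balb/c × DBA/2Cr) in experiment 7. Groups of four were immunized iv with 1 × 10^8 SRBC in PBS. After 24 h, compound was given sc in the inguinal region in saline or saline/1% Me2SO. Four days later, splenic hemolytic plaque-forming cells were counted by the Cunningham method and expressed per 10^6 spleen cells. Values are the mean of four mice ± SE.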

Mus musculus [23] = experiment: Tested for increase in foot-pad thickness (mm) by its effect on cellular immune response in mice against sheep red blood cells by the DHR method in experiment 16 at dose 3 mg/kg; format: functional; how it was run: as §6
Mus musculus [24] = experiment: Effect on humoral immune response in mice against sheep red blood cells by the plaque-forming cell (PFC/10e6 spleen cells) method in experiment 7 at dose 12 mg/kg; format: functional; how it was run: as §9
Mus musculus [25] = experiment: Effect on humoral immune response in mice against sheep red blood cells by the plaque-forming cell (PFC/10e6 spleen cells) method in experiment 6 at dose 3 mg/kg; format: functional; how it was run: as §3
Mus musculus [26] = experiment: Effect on humoral immune response in mice against sheep red blood cells by the plaque-forming cell (PFC/10e6 spleen cells) method in experiment 4 at dose 3 mg/kg; format: functional; how it was run: as §3
[27] = as §4; format: ADME, organism-based; details: mouse, in vivo, sc; how it was run: as §5
Mus musculus [28] = experiment: Effect on humoral immune response in mice against sheep red blood cells by the plaque-forming cell (PFC/10e6 spleen cells) method in experiment 4 at dose 12 mg/kg; format: functional; how it was run: as §3
[29] = as §7; format: ADME, organism-based; details: mouse, in vivo; how it was run: as §5
Mus musculus [30] = experiment: Effect on humoral immune response in mice against sheep red blood cells by the plaque-forming cell (PFC/10e6 spleen cells) method in experiment 8 at dose 12 mg/kg; format: functional; how it was run: as §3
Mus musculus [31] = experiment: Effect on humoral immune response in mice against sheep red blood cells by the plaque-forming cell (PFC/10e6 spleen cells) method in experiment 8 at dose 3 mg/kg; format: functional; how it was run: as §3
Mus musculus [32] = experiment: Effect on humoral immune response in mice against sheep red blood cells by the plaque-forming cell (PFC/10e6 spleen cells) method in experiment 6 at dose 12 mg/kg; format: functional; how it was run: as §3

Fc1ccc2c(c1)CCC1C2N=C2SCCN21 (trans isomer)
Increase in footpad thickness (Mus musculus [1]): 0.44 mm
PFC (Mus musculus [2]): 1620
PFC (Mus musculus [3]): 1970
Increase in footpad thickness (Mus musculus [4]): 0.44 mm

Clc1ccc2c(c1)CCC1C2N=C2SCCN21 (trans isomer)
Increase in footpad thickness (Mus musculus [5]): 0.46 mm
PFC (Mus musculus [6]): 790
Increase in footpad thickness (Mus musculus [7]): 0.5 mm
PFC (Mus musculus [8]): 1530

c1ccc2c(c1)CCC1N=C3SCCN3C21 (trans isomer)
Increase in footpad thickness (Mus musculus [9]): 0.27 mm
PFC (Mus musculus [10]): 2440
LD50 (Mus musculus [11]): 190 mg/kg
PFC (Mus musculus [12]): 960
Increase in footpad thickness (Mus musculus [13]): 0.43 mm
LD50 (Mus musculus [14]): 26 mg/kg
PFC (Mus musculus [15]): 2580
Increase in footpad thickness (Mus musculus [16]): 0.39 mm
PFC (Mus musculus [17]): 1110

c1ccc2c(c1)CCC1C2N=C2SCCN21 (trans isomer)
PFC (Mus musculus [18]): 1500
Increase in footpad thickness (Mus musculus [19]): 0.57 mm
LD50 (Mus musculus [11]): 320 mg/kg
LD50 (Mus musculus [14]): 67 mg/kg
Increase in footpad thickness (Mus musculus [20]): 0.42 mm
PFC (Mus musculus [21]): 1100

Brc1ccc2c(c1)C1N=C3SCCN3C1CC2 (trans isomer)
PFC (Mus musculus [22]): 740
Increase in footpad thickness (Mus musculus [23]): 0.35 mm
PFC (Mus musculus [24]): 920
Increase in footpad thickness (Mus musculus [13]): 0.31 mm

Fc1ccc2c(c1)CCC1N=C3SCCN3C21 (trans isomer)
Increase in footpad thickness (Mus musculus [1]): 0.42 mm
PFC (Mus musculus [2]): 2070
PFC (Mus musculus [3]): 2550
Increase in footpad thickness (Mus musculus [4]): 0.42 mm

Clc1ccc2c(c1)CCC1N=C3SCCN3C21 (trans isomer)
Increase in footpad thickness (Mus musculus [5]): 0.36 mm
PFC (Mus musculus [6]): 820
Increase in footpad thickness (Mus musculus [7]): 0.39 mm
PFC (Mus musculus [8]): 1060

c1ccc([C@H]2CN3CCSC3=N2)cc1 [LEVAMISOLE]
Increase in footpad thickness (Mus musculus [9]): 0.34 mm
PFC (Mus musculus [22]): 1390
PFC (Mus musculus [25]): 1850
PFC (Mus musculus [26]): 1380
PFC (Mus musculus [2]): 1870
PFC (Mus musculus [3]): 2820
LD50 [27]: 136 mg/kg
PFC (Mus musculus [24]): 970
PFC (Mus musculus [6]): 1670
PFC (Mus musculus [8]): 1330
PFC (Mus musculus [28]): 1800
LD50 [29]: 15 mg/kg
PFC (Mus musculus [30]): 1200
PFC (Mus musculus [31]): 570
PFC (Mus musculus [32]): 1330
